Experimental data as given in ChEMBL document CHEMBL2203099, “Identification of a crucial amino acid in the helix position 6.51 of human tachykinin neurokinin 1 and 3 receptors contributing to the insurmountable mode of antagonism by dual NK₁/NK₃ antagonists” (J Med Chem, 2012).
Positions count from the first letter of the chain named. Active and inactive are the calls of the source. The calls are words filed in the database; no cut-off is given here.

Key:
Neuromedin-K receptor [1] = target: T1, Neuromedin-K receptor (Homo sapiens, UniProt P29371); assay: Binding affinity to wild type human NK3 receptor
T1 sequence (P29371 whole entry): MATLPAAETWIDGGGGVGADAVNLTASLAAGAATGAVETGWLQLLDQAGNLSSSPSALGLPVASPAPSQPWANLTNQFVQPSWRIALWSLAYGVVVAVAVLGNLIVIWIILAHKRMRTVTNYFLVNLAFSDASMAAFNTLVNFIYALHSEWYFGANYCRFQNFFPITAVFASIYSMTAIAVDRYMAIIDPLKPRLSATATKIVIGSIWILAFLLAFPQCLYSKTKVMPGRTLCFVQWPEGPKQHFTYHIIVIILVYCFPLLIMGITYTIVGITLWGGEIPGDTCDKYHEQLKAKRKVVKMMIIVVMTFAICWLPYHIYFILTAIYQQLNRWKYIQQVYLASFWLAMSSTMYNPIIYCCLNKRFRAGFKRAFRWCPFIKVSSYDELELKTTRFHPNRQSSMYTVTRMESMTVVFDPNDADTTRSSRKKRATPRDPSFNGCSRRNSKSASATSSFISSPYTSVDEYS

HEK293 = assay: Selectivity ratio of Ki for human NK3 Y247F mutant expressed in HEK293 cells to Ki for wild type human NK3 receptor expressed in HEK293 cells; type: cell-based
Neuromedin-K receptor [2] = target: Neuromedin-K receptor (Homo sapiens, UniProt P29371, H316W); assay: Displacement of radioligand [3H]osanetant at human NK3 H316W mutant expressed in HEK293 cells; type: cell-based
Chain of Neuromedin-K receptor (Homo sapiens, UniProt P29371, H316W) (P29371 whole entry H316W): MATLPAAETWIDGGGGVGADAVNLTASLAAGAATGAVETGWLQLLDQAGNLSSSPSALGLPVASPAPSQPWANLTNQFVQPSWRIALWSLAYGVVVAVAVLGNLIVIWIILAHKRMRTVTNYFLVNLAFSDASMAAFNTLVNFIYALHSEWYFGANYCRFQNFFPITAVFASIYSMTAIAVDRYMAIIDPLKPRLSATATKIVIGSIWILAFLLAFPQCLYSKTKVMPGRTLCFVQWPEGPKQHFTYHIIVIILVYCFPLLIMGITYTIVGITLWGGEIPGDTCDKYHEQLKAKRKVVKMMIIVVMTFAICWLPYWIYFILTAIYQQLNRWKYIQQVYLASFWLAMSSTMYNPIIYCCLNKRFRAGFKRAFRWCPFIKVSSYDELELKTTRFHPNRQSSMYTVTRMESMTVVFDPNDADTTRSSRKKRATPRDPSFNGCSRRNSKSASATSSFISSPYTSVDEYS

Neuromedin-K receptor [3] = target: Neuromedin-K receptor (Homo sapiens, UniProt P29371, H316F); assay: Displacement of radioligand [3H]osanetant at human NK3 H316F mutant expressed in HEK293 cells; type: cell-based
Chain of Neuromedin-K receptor (Homo sapiens, UniProt P29371, H316F) (P29371 whole entry H316F): as the sequence (P29371 whole entry H316W) above, with W316F counted along it

[4] = test system: T2, Neuromedin-K receptor (Homo sapiens), P29371 [Y315F]; assay: Antagonist activity at human NK3 Y315F6.51 mutant expressed in HEK293 cells assessed as decrease in [MePhe7]NKB-induced [3H]IP accumulation at 10 nM after 20 mins; type: functional, cell-based
T2 sequence (whole entry): T1 sequence (P29371 whole entry) with Y315F

Neuromedin-K receptor [5] = target: Neuromedin-K receptor (Homo sapiens, UniProt P29371, Y315F); assay: Displacement of radioligand [3H]osanetant at human NK3 Y315F6.51 mutant expressed in HEK293 cells; type: cell-based
Chain of Neuromedin-K receptor (Homo sapiens, UniProt P29371, Y315F) (P29371 whole entry Y315F): as the sequence (P29371 whole entry H316W) above, with Y315F, W316H counted along it

Neuromedin-K receptor [6] = target: T1, Neuromedin-K receptor; assay: Displacement of [3H]osanetant from wild type human NK3 receptor expressed in HEK293 cells; type: cell-based
[7] = test system: T2, Neuromedin-K receptor (Homo sapiens), P29371 [Y315F]; assay: Noncompetitive inhibition at human NK3 Y315F6.51 mutant expressed in HEK293 cells assessed as decrease in [MePhe7]NKB-induced [3H]IP accumulation after 20 mins; type: cell-based
Method in brief: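 HEK293 cells transiently expressing human NK3 WT or mutant, labeled with myo-[³H]inositol in LiCl buffer. Antagonist preincubated 20 min at 37 °C, then [MePhe⁷]NKB (0.01 nM–1 μM) added for 45 min at 37 °C. [³H]IP read by SPA beads. Schild analysis of EC50 shift and Emax depression across increasing antagonist concentrations gives pA2, slope and mode of antagonism.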

SMILES: Cc1cc(F)ccc1-c1cc(N2CC[C@H](O)[C@H]2CO)ncc1N(C)C(=O)C(C)(C)c1cc(C(F)(F)F)cc(C(F)(F)F)c1
- Ki (Neuromedin-K receptor [1]): 2.9 nM
- Ratio Ki (HEK293): 1.3
- Ki (Neuromedin-K receptor [2]): 2010 nM
- Ki (Neuromedin-K receptor [3]): 12.5 nM
- Activity [4]: Active
- Ki (Neuromedin-K receptor [5]): 0.7 nM
- Ki (Neuromedin-K receptor [6]): 2.9 nM
- inhibition [7]: Active
